Results from paper PMC5431288 (European journal of medicinal chemistry, 2016).

What was measured:
[1] = Metabolic stability in human liver microsomes; assay type: in vitro ADME; conditions: 10 μM
Summary of the method: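 Pooled mixed-gender human liver microsomes (1.0 mg/mL) in 0.1 M KH₂PO₄, pH 7.4, with 10 μM final compound, with or without 1 mM NADPH; buffer-only controls. Microsomes added after 3-min equilibration at 37 °C. Stopped at 0, 15, 30 or 60 min with ice-cold acetonitrile, then centrifuged. Supernatants analysed by C18 HPLC with fluorescence detection (ex 344/em 493 nm). Percent remaining from peak area versus 0 min; mean ± SD, n = 3–4.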

Jurkat cells [2] = test: ROS production; assay type: cell-based, human; conditions: 24 or 48 h
Summary of the method: (§1)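 HeLa or Jurkat cells were treated with test compound for 24 or 48 h, then loaded with H₂-DCFDA, which ROS oxidise to fluorescent DCF. Fluorescence was measured by flow cytometry. Mean ± SEM of three independent experiments.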

HeLa cells [3] = test: ROS production; assay type: cell-based, human; conditions: 24 or 48 h
Summary of the method: as §1

Jurkat cells [4] = test: Mitochondrial membrane potential; assay type: cell-based, human; conditions: 24 or 48 h
HeLa cells [5] = test: Annexin-V/PI apoptosis assay, HeLa; assay type: cell-based, human; conditions: 24 or 48 h
Summary of the method: (§2)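 Human lines: HeLa grown in DMEM and Jurkat in RPMI-1640, each with 10% FBS, penicillin G and streptomycin. Cells exposed to test compound at several concentrations for 24 or 48 h, harvested and double-stained with annexin-V-FITC and PI. Surface phosphatidylserine read by flow cytometry, giving live, early apoptotic, late apoptotic and necrotic fractions. Mean ± SEM of three independent experiments.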

HeLa cells [6] = test: Flow cytometric cell cycle analysis, HeLa; assay type: cell-based, human; conditions: 24 h, different concentrations
Summary of the method: (§3)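 5 × 10⁵ HeLa (DMEM) or Jurkat (RPMI-1640) cells, both with 10% FBS, were treated with a range of test compound concentrations for 24 h. Cells were then collected and fixed in ice-cold 70% ethanol, lysed in buffer with RNase A and 0.1% Triton X-100, and PI-stained. DNA content was read by flow cytometry and histograms analysed for phase percentages. Mean of two independent experiments.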

Jurkat cells [7] = test: Annexin-V/PI apoptosis assay, Jurkat; assay type: cell-based, human; conditions: 24 or 48 h
Summary of the method: as §2

Jurkat cells [8] = test: Flow cytometric cell cycle analysis, Jurkat; assay type: cell-based, human; conditions: 24 h, different concentrations
Summary of the method: as §3

[9] = tested on: panel of 11 human tumor cell lines; test: MTT antiproliferative assay, whole panel; assay type: cell-based; conditions: read-out: GI50 values across the panel
Summary of the method: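 Leukemia lines grown in RPMI-1640 and adherent carcinoma lines in DMEM, each with 10% FBS plus penicillin/streptomycin. Seeded at 8 × 10³ cells/well and settled 18 h at 37 °C, 5% CO₂. Medium was then replaced with fresh medium holding graded compound concentrations from 10 mM DMSO stocks, in triplicate, for 72 h. Viability by MTT; GI50 is the concentration inhibiting proliferation by 50%.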

HeLa cells [10] = test: Mitochondrial membrane potential; assay type: cell-based, human; conditions: 24 or 48 h
tubulin = conditions: cited from earlier work
A549 cell line = conditions: cited from earlier work
bovine brain tubulin = bovine brain tubulin (Bos taurus, UniProt P81947+Q6B856); conditions: read-out: tubulin assembly IC50; cited from earlier work
Sequence of bovine brain tubulin (Q6B856 whole entry): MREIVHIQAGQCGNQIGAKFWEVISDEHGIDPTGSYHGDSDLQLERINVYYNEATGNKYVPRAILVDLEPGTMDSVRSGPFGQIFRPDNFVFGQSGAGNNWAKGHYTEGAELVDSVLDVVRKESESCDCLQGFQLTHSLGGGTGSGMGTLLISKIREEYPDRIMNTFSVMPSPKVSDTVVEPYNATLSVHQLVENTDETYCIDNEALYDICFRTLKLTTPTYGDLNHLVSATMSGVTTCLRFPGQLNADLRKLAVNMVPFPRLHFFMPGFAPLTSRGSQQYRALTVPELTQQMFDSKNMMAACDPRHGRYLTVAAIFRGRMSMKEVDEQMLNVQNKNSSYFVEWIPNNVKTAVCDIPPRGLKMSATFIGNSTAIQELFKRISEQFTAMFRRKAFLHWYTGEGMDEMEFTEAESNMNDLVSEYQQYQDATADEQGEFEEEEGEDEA
Sequence of bovine brain tubulin (P81947 whole entry): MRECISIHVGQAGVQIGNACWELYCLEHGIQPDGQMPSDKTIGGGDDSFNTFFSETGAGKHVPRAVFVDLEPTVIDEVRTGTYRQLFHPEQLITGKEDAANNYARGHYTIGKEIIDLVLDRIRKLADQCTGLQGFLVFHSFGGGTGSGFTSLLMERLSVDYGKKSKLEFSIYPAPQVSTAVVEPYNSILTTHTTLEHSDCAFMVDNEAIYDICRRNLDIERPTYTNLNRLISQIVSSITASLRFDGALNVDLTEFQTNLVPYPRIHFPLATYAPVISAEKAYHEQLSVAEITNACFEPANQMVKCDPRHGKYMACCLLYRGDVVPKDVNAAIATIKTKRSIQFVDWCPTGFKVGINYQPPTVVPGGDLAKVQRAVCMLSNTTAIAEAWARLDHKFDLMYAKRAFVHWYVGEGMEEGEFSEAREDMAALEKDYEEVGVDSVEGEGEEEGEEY

O=C(c1ccccc1)n1ccc2c3c(=O)cc(-c4ccccc4)[nH]c3ccc21 [Compound 4a, 3-Benzoyl-7-phenyl-6H-pyrrolo[3,2-f]quinolin-9-one]
influence of NADPH on compound disappearance ([1]; HLMs 1 mg/mL, with or without 1 mM NADPH): not influenced by the presence of NADPH
compound remaining ([1]; human liver microsomes 1 mg/mL, 60 min, 37 °C): more than 60%
ROS production (H2-DCFDA) (Jurkat cells [2]): induced the production of large amounts of ROS
ROS production (H2-DCFDA) (HeLa cells [3]): induced the production of large amounts of ROS
cells with low mitochondrial transmembrane potential (JC-1) (Jurkat cells [4]): marked increase in the percentage of cells with low Δϕmt
induction of apoptosis (annexin-V/PI) (HeLa cells [5]): significant time- and concentration-dependent increase of apoptotic cells
effect on cell cycle progression (HeLa cells [6]): significant G2/M arrest in a concentration-dependent manner
induction of apoptosis (annexin-V/PI) (Jurkat cells [7]): significant time- and concentration-dependent increase of apoptotic cells
effect on cell cycle progression (Jurkat cells [8]): significant G2/M arrest in a concentration-dependent manner
GI50 [9]: 0.1 to 10 nM
cells with low mitochondrial transmembrane potential (JC-1) (HeLa cells [10]): marked increase in the percentage of cells with low Δϕmt

CS(=O)(=O)n1ccc2c3c(=O)cc(-c4ccccc4)[nH]c3ccc21 [Compound 4b, 3-Methanesulfonyl-7-phenyl-6H-pyrrolo[3,2-f]quinolin-9-one]
ROS production (H2-DCFDA) (Jurkat cells [2]): induced the production of large amounts of ROS
ROS production (H2-DCFDA) (HeLa cells [3]): induced the production of large amounts of ROS
cells with low mitochondrial transmembrane potential (JC-1) (Jurkat cells [4]): marked increase in the percentage of cells with low Δϕmt
induction of apoptosis (annexin-V/PI) (HeLa cells [5]): significant time- and concentration-dependent increase of apoptotic cells
induction of apoptosis (annexin-V/PI) (Jurkat cells [7]): significant time- and concentration-dependent increase of apoptotic cells
cells with low mitochondrial transmembrane potential (JC-1) (HeLa cells [10]): marked increase in the percentage of cells with low Δϕmt

O=C(c1ccccc1)N1CCc2c1ccc1[nH]c(-c3ccccc3)cc(=O)c21 [Compound 7a, 3-benzoyl-1,2-dihydro-7-phenyl-6H-pyrrolo[3,2-f]quinolin-9-one]
GI50 [9]: 250 to 2650 nM

CS(=O)(=O)N1CCc2cc3[nH]c(-c4ccccc4)cc(=O)c3cc21 [Compound 8b, 1N-methanesulfonyl-2,3-dihydro-6-phenyl-5H-pyrrolo [2,3-g]quinolin-8-one]
GI50 [9]: > 10000 nM

O=c1cc(-c2ccccc2)[nH]c2ccc3c(ccn3CC3CC3)c12 [Compound 10]
inhibition of colchicine binding (tubulin): 83%
induction of autophagy (A549 cell line): induce autophagy
IC50 (bovine brain tubulin): 900 nM
